Results as given in publication PMC2233693 (The Journal of General Physiology, 2000).
Positions count from the first letter of the chain named. Where two headings read alike, the source gives them in different places.

Key:
[1] = target: T1, E340G mutant bovine olfactory CNG channel (Bos taurus, UniProt Q03041, E340G); experiment: Blockage of macroscopic current by internal Ca2+, inside-out patches; format: biochemical; settings: read-out: K i for internal Ca2+ blockage, +80 mV, 1 mM cGMP, average
T1 sequence (Q03041 1-663 E340G): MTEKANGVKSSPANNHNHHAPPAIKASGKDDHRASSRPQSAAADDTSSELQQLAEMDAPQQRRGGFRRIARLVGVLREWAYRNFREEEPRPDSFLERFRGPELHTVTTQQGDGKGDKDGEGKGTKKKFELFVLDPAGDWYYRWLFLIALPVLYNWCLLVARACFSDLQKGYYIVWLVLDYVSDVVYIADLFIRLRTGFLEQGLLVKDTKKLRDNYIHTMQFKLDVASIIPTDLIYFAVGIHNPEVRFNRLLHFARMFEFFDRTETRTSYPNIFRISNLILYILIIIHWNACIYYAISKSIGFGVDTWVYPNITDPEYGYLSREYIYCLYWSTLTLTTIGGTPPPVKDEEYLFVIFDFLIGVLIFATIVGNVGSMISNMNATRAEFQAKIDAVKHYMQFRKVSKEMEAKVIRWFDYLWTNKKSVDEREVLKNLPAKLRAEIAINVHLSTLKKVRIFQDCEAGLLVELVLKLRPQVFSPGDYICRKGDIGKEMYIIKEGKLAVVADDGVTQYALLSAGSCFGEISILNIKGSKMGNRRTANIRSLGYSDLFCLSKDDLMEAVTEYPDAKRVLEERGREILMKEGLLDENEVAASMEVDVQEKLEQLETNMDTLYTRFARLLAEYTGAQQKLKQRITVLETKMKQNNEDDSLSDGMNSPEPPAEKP

[2] = target: T2, wild-type bovine olfactory CNG channel (α3 subunit) (Bos taurus, UniProt Q03041); experiment: External Ca2+ blockage of single-channel current, outside-out patches; format: biochemical; settings: for effect on single-channel current: 5 μM cGMP; for n (single-channel Ca2+ blockage): Fig. 7 patch
T2 sequence (Q03041 1-663): T1 sequence (Q03041 1-663 E340G) with G340E
In short: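 Outside-out oocyte patches with cGMP in the pipette (wild-type 5 μM, E340G 1 mM) and increasing external Ca2+. Single-channel currents at +80 and −80 mV, filtered at 2 kHz, sampled at 10 kHz. Amplitudes from all-points histograms (30 s) fitted with summed Gaussians, normalised to divalent-free current, Hill-fitted for Ki and n. Two further patches per channel type.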

[3] = target: native olfactory CNG channels; settings: cited from earlier work
[4] = target: T3, E340Q mutant bovine olfactory CNG channel (Bos taurus, UniProt Q03041, E340Q); format: biochemical
T3 sequence (Q03041 1-663 E340Q): T1 sequence (Q03041 1-663 E340G) with G340Q

SMILES | Ki [1] [mM] | effect on single-channel current ([2]; 50 μM external Ca2+, −80 mV) | effect on single-channel current ([2]; 1 mM external Ca2+, −80 mV) | n (single-channel Ca2+ blockage) ([2]; +80 mV) | n (single-channel Ca2+ blockage) ([2]; −80 mV) | Ki ([3]; read-out: K i for external Ca2+ blockage, frog, +80 mV, ref Dzeja et al. 1999) [mM] | Ki ([3]; read-out: K i for external Ca2+ blockage, frog, −70 mV, ref Dzeja et al. 1999) [mM] | n(−80 mV), Hill coefficient ([4]; cGMP) | I(−80 mV)/I(+80 mV) ([4]; cGMP-gated current) | EC50 ([4]; read-out: K 1/2, cGMP, +80 mV) [µM] | EC50 ([4]; read-out: K 1/2, cGMP, −80 mV) [µM] | EC50 ([4]; read-out: K 1/2,cG, −80 mV, single patch, Fig. 1 fit) [µM] | n cG ([4]; −80 mV, single patch, Fig. 1 fit)
[Ca+2] [Ca^2+] | 1.5 ± 0.4 | partial blockage | no current was detected | 1 | 1.1 | ~2 | 0.265 | – | – | – | – | – | –
Nc1nc2c(ncn2[C@@H]2O[C@@H]3COP(=O)(O)O[C@H]3[C@H]2O)c(=O)[nH]1 [cGMP] | – | – | – | – | – | – | – | 2.7 ± 0.5 | 0.19 ± 0.06 | 4 ± 1.2 | 5.6 ± 1.7 | 4.8 | 2.4
